Most compounds without a hit are left out; they make up all but 5.1% or so of the library.
STAT3 blocker: reduces IL-6 driven STAT3 reporter signal; U3A cells, IL-6 STAT3-luciferase reporter, luminescence; host cell line lacks STAT1; inhibition, % at 5.5 µM; 0.89% of 190,000 active; AID 862;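 active = inhibition above the mean inhibition across all screened compounds plus 3 SD, cut at about 44% in these data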
STAT1 act: increases IFN-gamma driven STAT1 reporter signal. NIH 3T3 STAT1-luciferase reporter, luminescence; 100% = IFN-gamma alone, no compound. activation (% of control), % at 5.5 µM. 2.6% of 200,000 active. AID 932;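 active = activation above the screen-wide mean activation plus 3 SD, cut at about 130% in these data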
STAT1 inh: STAT1 signaling inhibition. AID 920. NIH 3T3 STAT1-luciferase reporter, IFN-gamma, luminescence. inhibition, % at 5.5 µM. 0.35% of 200,000 active;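 active = inhibition above a set limit, the mean inhibition across all tested compounds plus 3 SD, cut at about 34% in these data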
NF-kB neuron act: compounds increasing NF-kB expression in human neuronal cells; NF-kB reporter expression; active compounds read high; fold change at 12.5 µM; 1.6% of 190,000 active; AID 1239; in the data active = fold change above about 3.3
STAT3 act: increases IL-6 driven STAT3 reporter signal | activation (% of control), % at 5.6 µM | 0.91% of 190,000 active | U3A cells, IL-6 STAT3-luciferase reporter, luminescence; 100% = signal with IL-6 EC80 alone | AID 871;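 active = activation above the screen-wide mean of compound activation plus 3 SD, cut at about 130% in these data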
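Material: STAT3-luciferase reporter U3A cells. Controls: IL-6-treated wells, 100% activation. Read-out: % activation versus median of IL-6-stimulated wells. Probe or stimulus: IL-6 stimulus at 33 ng/mL final. Timing: compound 1 h, then IL-6 6 h at 37 °C. Signal: reporter luminescence signal.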
APP 5'UTR act: activates APP 5'UTR luciferase reporter | 1% of 190,000 active | activation, % at 2 µM | AID 1276 | SH-SY5Y APP 5'UTR luciferase reporter, luminescence; zero percent = DMSO vehicle wells;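 active = activation above a set limit, based on mean plus 3 SD of controls, cut at about 140% in these data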
STAT1 activ conf: STAT1 activation, confirmation assay; shares compounds with STAT1 act; NIH 3T3 STAT1-luciferase reporter, IFN-gamma potentiation, luminescence; 100% = IFN-gamma EC80 alone, no compound; activation (% of control), % at 5.7 µM; 97% of 1,200 active;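 active = activation above a set limit carried over from the earlier primary STAT1 screen, cut at about 140% in these data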
NFkB act STAT1ct: activates NF-kappaB, counter-screen to STAT1 activators. activation (% of control), % at 5.7 µM. shares compounds with STAT1 act. 43% of 1,200 active. HEK293T NF-kB luciferase reporter, TNF-alpha stimulated, luminescence; 100% = TNF-alpha with vehicle only;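 active = activation above the mean of solvent-only control wells plus 3 SD, set per campaign, cut at about 130% in these data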;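 also: TNF-alpha given at a submaximal dose yielding about 80% of full reporter signal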
STAT3 act 2: counter-screen for STAT1 activators: human STAT3 activation; shares compounds with STAT1 act; U3A cells STAT3-luciferase reporter, IL-6, luminescence; cells lack STAT1; 100 = IL-6 alone, no compound effect; activation (% of control), % at 5.7 µM; 46% of 1,200 active; AID 1316;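 active = activation above the solvent-only control well mean plus 3 SD, set per plate batch, cut at about 110% in these data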;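 also: higher means more STAT3 reporter activation so hits are non-selective activators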
Hits are given with their value; . = inactive; / = no result shown.

SMILES	STAT3 blocker	STAT1 act	STAT1 inh	NF-kB neuron act	STAT3 act	APP 5'UTR act	STAT1 activ conf	NFkB act STAT1ct	STAT3 act 2
O=[N+]([O-])c1cccc(-c2nc3ccc([N+](=O)[O-])cc3[nH]2)c1	.	.	.	.	.	.	/	/	/
CC(C)C(C(=O)O)N1CCS(=O)(=O)CC1 (stereo unspecified)	.	.	.	.	.	.	/	/	/
c1ccc(-c2nc3ccccc3s2)nc1	.	158.3	.	4.66	.	.	200.4	.	.
N#CC1CC(c2ccccc2)=NN1c1ccccc1[N+](=O)[O-] (stereo unspecified)	.	156	.	.	.	.	155	.	124
Cc1nc2cc(NC(=O)Nc3ccc(Br)cc3)ccc2o1	.	162.2	.	.	.	154.3	208.6	134.9	.
COc1ccc(Cn2c(C3CC3)nc3ccc(NC(C)=O)cc3c2=O)cc1	.	169	.	4.3	.	142	213	143	134
COCc1cc(C)nc2sc(C(=O)NCCO)c(-n3cccc3)c12	.	.	.	.	.	.	/	/	/
COc1ccc(NC(=O)N/C=C/c2ccccc2)cc1	.	156	.	.	.	.	168	142	.
Cc1cc(N2CCN(C)CC2)ccc1NC(=O)c1c2c(nc3ccccc13)CCN(Cc1ccccc1)C2	.	166	.	.	.	.	.	.	115
Cc1cccc(Nc2n[nH]c(C)c2[N+](=O)[O-])c1	.	156.2	.	3.74	.	.	192.5	.	.
Cc1cccc(-c2nc(C#N)c(NC3CCCCC3)o2)c1	.	156	.	.	.	136	174	.	118
N#Cc1cccc(NCC(=O)Nc2ccc3c(c2)OCCO3)c1	.	167	.	6.8	.	190	180	.	115
O=C1OC(c2ccccc2)=C/C1=C/N1CCCCC1	.	170	.	.	.	.	160	.	117
COc1ccc(/C=C2\OC(=O)c3c(OC)cccc32)cc1OC	.	169	.	.	.	.	209	139	112
Cc1occc1C(=O)Nc1cccc2ccccc12	.	172.2	.	7.69	.	135.2	219.0	136.9	.
COc1cccc(C(=O)Nc2cc3c(cc2Cl)OCCCO3)c1	.	160	.	4.3	.	136	175	.	.
S=C1NCCOCCNC(=S)NCCOCCOCCOCCN1	.	.	.	.	.	.	/	/	/
Cc1ccc(-c2ccc(CCC(=O)O)n2C(C)C)cc1	.	150.7	.	.	.	.	.	.	.
O=[N+]([O-])c1cc(S(=O)(=O)NC2=NCCCCC2)ccc1NCC1CCCCC1	.	.	.	.	.	.	/	/	/
N#CCC(=O)Nc1nc(-c2ccc3c(c2)OCCO3)cs1	.	165	.	.	.	.	169	.	113
CCOc1ccccc1NC(=O)CN1C(=O)CSC(C)C1=O (stereo unspecified)	.	.	.	.	.	.	/	/	/
O=C(CCCc1ccccc1)N1CCc2ccccc21	.	180.1	.	7.68	.	.	221.3	136.6	115.4
CCOc1ccc(N2C(=O)CC(NCCNc3ccc(C(=O)c4cccs4)cc3)C2=O)cc1 (stereo unspecified)	.	.	.	.	.	.	/	/	/
Nc1c(C(=O)O)cnc2c(-c3ccc(Cl)cc3)cnn12	.	194	.	4.9	.	.	219	.	152
CC1CN(C(=O)N2CCCCC2)CCN1C(=O)N1CCCCC1 (stereo unspecified)	.	.	.	.	.	.	/	/	/
SMILES	STAT3 blocker	STAT1 act	STAT1 inh	NF-kB neuron act	STAT3 act	APP 5'UTR act	STAT1 activ conf	NFkB act STAT1ct	STAT3 act 2
Clc1cccc(Cl)c1CSc1cc2c(nn1)-c1ccccc1CC2	.	.	.	.	.	.	/	/	/
CCOc1cccc2cc(-c3csc(NC(=O)CCC(=O)NCCCN4CCC(C)CC4)n3)c(=O)oc12	.	152.0	.	5.51	.	176.0	157.0	.	123.6
Nc1ccc2oc(CCc3ccccc3)nc2c1	.	161	.	.	.	.	177	143	116
c1ccc2cc(OCc3nc4ccccc4[nH]3)ccc2c1	.	163.0	.	5.12	.	184.3	200.4	.	.
COc1ccc(NC(=O)/C(Cl)=C(/Cl)S(=O)Cc2ccccc2)cn1 (stereo unspecified)	.	204	.	.	.	/	336	.	.
CC1(NC(=O)NCc2ccccc2)CCS(=O)(=O)C1 (stereo unspecified)	.	.	.	.	.	.	/	/	/
CCOC(=O)CSc1nc2cc3c(cc2cc1C)OCO3	.	.	.	.	.	.	/	/	/
CC(C)Cn1c2c(c(O)c(C(=O)Nc3ccc(F)cc3)c1=O)CCCC2	.	.	.	.	.	.	/	/	/
CCN(CC)c1ccc(C(=O)OCC(=O)Nc2sccc2C#N)cc1	.	.	.	.	.	.	/	/	/
C/C(=N/NC(=O)c1ccoc1C)c1cccc(NC(=O)C(F)(F)F)c1	.	156	.	.	.	.	.	.	.
O=C(NC1=NCCS1)c1ccc(Cl)c(S(=O)(=O)N2CCOCC2)c1	.	.	.	.	.	.	/	/	/
O=C(Nc1ccc(/C=C/c2nc3ccccc3o2)cc1)c1c(F)cccc1F	.	175.1	.	.	.	208.3	205.2	.	.
O=C(Nc1ncc(Cc2ccccc2)s1)c1cccs1	.	154	.	8.4	.	194	276	142	122
COc1ccc2c(c1)CCC/C2=N/OC(=O)c1ccccc1OC	.	.	.	.	.	.	/	/	/
Cn1ccs/c1=N\C(=O)Nc1cccc(Cl)c1	.	156.2	.	3.74	.	.	184.0	134.4	.
COc1ccc(-c2[nH]c(-c3ccc(SC)cc3)nc2SCC(=O)Nc2nccs2)cc1	.	.	.	.	.	.	/	/	/
Nc1cccc(-n2nnnc2CN2CCOCC2)c1	.	.	.	.	.	.	/	/	/
O=C(CNC(=S)N(Cc1ccccc1Cl)C1CCCC1)NCCN1CCOCC1	.	.	.	.	.	.	/	/	/
CN(C(=O)c1ccc2c(Cl)c3c(nc2c1)CCC3)c1ccccc1	.	.	.	.	.	.	/	/	/
Cc1cc(NC(=O)c2noc3c2CCCCC3)no1	.	.	.	.	.	.	/	/	/
O=C(CC(=O)c1ccccc1)Nc1ccc2c(c1)OCCO2	.	159	.	3.9	.	.	192	.	117

Screens deposited in PubChem by several laboratories.
